Data: ChEMBL document CHEMBL1126893, “Synthesis and CLOGP correlation of imidooxy anticonvulsants” (J Med Chem, 1993)

Key:
Format in all cases: functional
[1] = test system: Mus musculus; test: Anticonvulsant activity was measured by maximal electroshock test on mice at 0.25 hr at the dose of 50 mg/kg; number of animals protected/number of animals tested, 0/4
[2] = test system: Mus musculus; test: Anticonvulsant activity was measured by maximal electroshock test on mice at 0.50 hr at the dose of 50 mg/kg; number of animals protected/number of animals tested, 0/4
[3] = test system: Mus musculus; test: Anticonvulsant activity was measured by rotarod toxicity test on mice at 30 min at the dose of 300 mg/kg; number of animals protected/number of animals tested, 0/4
[4] = test system: Mus musculus; test: Anticonvulsant activity was measured by rotarod toxicity test on mice at 4 h at the dose of 300 mg/kg; number of animals protected/number of animals tested, 0/2
[5] = test system: Mus musculus; test: Anticonvulsant activity was measured by rotarod toxicity test on mice at 4 hr at the dose of 50 mg/kg; number of animals protected/number of animals tested, number of animals protected/number of animals tested, 0/4
[6] = test system: Mus musculus; test: Anticonvulsant activity was measured by subcutaneous pentylenetetrazole test on mice at 30 min at the dose of 100 mg/kg; number of animals protected/number of animals tested, 2/5
[7] = test system: Mus musculus; test: Anticonvulsant activity was measured by subcutaneous pentylenetetrazole test on mice at 30 min at the dose of 300 mg/kg; number of animals protected/number of animals tested, 5/5
[8] = test system: Mus musculus; test: Anticonvulsant activity was measured by rotarod toxicity test on mice at 30 min at the dose of 100 mg/kg; number of animals protected/number of animals tested, 0/8
[9] = test system: Mus musculus; test: Anticonvulsant activity was measured by rotarod toxicity teston mice at 0.25 hr at the dose of 50 mg/kg; number of animals protected/number of animals tested, 0/4
[10] = test system: Mus musculus; test: Anticonvulsant activity was measured by rotarod toxicity teston mice at 0.50 hr at the dose of 50 mg/kg; number of animals protected/number of animals tested, 0/4
[11] = test system: Mus musculus; test: Anticonvulsant activity was measured by maximal electroshock test on mice at 30 min at the dose of 300 mg/kg; number of animals protected/number of animals tested, 1/1
[12] = test system: Mus musculus; test: Anticonvulsant activity was measured by maximal electroshock test on mice at 4 hr at the dose of 300 mg/kg; number of animals protected/number of animals tested, 0/1
[13] = test system: Mus musculus; test: Anticonvulsant activity was measured by rotarod toxicity test on mice at 4 hr at the dose of 100 mg/kg; number of animals protected/number of animals tested, 0/4
[14] = test system: Mus musculus; test: Anticonvulsant activity was measured by maximal electroshock test on mice at 4 hr at the dose of 100 mg/kg; number of animals protected/number of animals tested, 0/3
[15] = test system: Mus musculus; test: Anticonvulsant activity was measured by maximal electroshock test on mice at 4 hr at the dose of 50 mg/kg; number of animals protected/number of animals tested, 0/4
[16] = test system: Mus musculus; test: Anticonvulsant activity was measured by rotarod toxicity test on mice at 2 hr at the dose of 50 mg/kg; number of animals protected/number of animals tested, 0/4
[17] = test system: Mus musculus; test: Anticonvulsant activity was measured by subcutaneous pentylenetetrazole test on mice at 4 h at the dose of 300 mg/kg; number of animals protected/number of animals tested, 0/1
[18] = test system: Mus musculus; test: Anticonvulsant activity was measured by subcutaneous pentylenetetrazole test on mice at 4 hr at the dose of 100 mg/kg; number of animals protected/number of animals tested, 0/1
[19] = test system: Mus musculus; test: Anticonvulsant activity was measured by maximal electroshock test on mice at 2 hr at the dose of 50 mg/kg; number of animals protected/number of animals tested, 2/4
[20] = test system: Mus musculus; test: Anticonvulsant activity was measured by maximal electroshock test on mice at 30 min at the dose of 100 mg/kg; number of animals protected/number of animals tested, 1/3
[21] = test system: Mus musculus; test: Time of peak effect of activity of compound was measured by both MES and sc Met test in mice
Procedure, shortened: (§1)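 Phase II quantification in mice after ip dosing. ED50 (scMet or MES) measured at the time of peak effect. TD50 (rotorod neurologic deficit) measured at the time of peak neurologic deficit. Medians and 95% confidence limits by the Litchfield-Wilcoxon method. Protective index = TD50/ED50. Time of peak effect determined in the MES or scMet test.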

[22] = test system: Mus musculus; test: Time of peak effect of toxicity of compound was measured by both MES and sc Met test in mice; procedure, shortened: as §1
[23] = test system: Mus musculus; test: Elevation of threshold for electroshock induced seizures in mice was measured by ip administration after 0.5 hr at the dose of 60 mg /kg
Procedure, shortened: (§2)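 Elevation of maximal (tonic extension) electroshock seizure threshold in male CF1 mice (23-34 g). Compound given ip as a 0.5% methylcellulose suspension at 60, 80 and 90 mg/kg, with testing at 0.5 h. Read-out is % elevation of threshold. TID20 is the dose raising the threshold by 20%.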

[24] = test system: Mus musculus; test: Elevation of threshold for electroshock induced seizures in mice was measured by ip administration after 0.5 hr at the dose of 80 mg /kg; procedure, shortened: as §2
[25] = test system: Mus musculus; test: Elevation of threshold for electroshock induced seizures in mice was measured by ip administration after 0.5 hr at the dose of 90 mg/kg; conditions: route intraperitoneal; procedure, shortened: as §2
[26] = species: Mus musculus; test: TID20 was measured by MES test in mice; procedure, shortened: as §2
[27] = species: Mus musculus; test: Time of peak effect of activity of compound was measured by MES test in mice; procedure, shortened: as §1
[28] = species: Mus musculus; test: Time of peak effect of toxicity of compound was measured by MES test in mice; procedure, shortened: as §1
[29] = test system: Mus musculus; test: Elevation of threshold for electroshock induced seizures in mice was measured by po administration after 0.5 hr at the dose of 200 mg/kg; 1/8
Procedure, shortened: (§3)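 Maximal electroshock test in male CF1 mice (23-34 g). Compound given as a 0.5% methylcellulose suspension ip or po, with testing at 0.5 h after several doses. Endpoint is protection from tonic hind limb extension.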

[30] = test system: Mus musculus; test: Elevation of threshold for electroshock induced seizures in mice was measured by po administration after 0.5 hr at the dose of 300 mg/kg; 2/8; procedure, shortened: as §3
[31] = test system: Mus musculus; test: Elevation of threshold for electroshock induced seizures in mice was measured by po administration after 0.5 hr at the dose of 400 mg/kg; 2/5; procedure, shortened: as §3
[32] = test system: Mus musculus; test: Effective dose was measured in mouse by maximal electroshock method by ip administration; 100-122; procedure, shortened: as §1
[33] = species: Mus musculus; test: ED50 value of compound was expressed as dose protecting 50% of mice from tonic hind limb extension; conditions: Hindlimb; procedure, shortened: as §3
[34] = species: Mus musculus; test: Protective index (TD50/ED50) value in MES test in mice

O=C1CC2(CCCC2)C(=O)N1OCc1ccccc1C(F)(F)F
Ratio [1]: 0 | Ratio [2]: 0 | Ratio [3]: 0 | Ratio [4]: 0 | Ratio [5]: 0 | Ratio [6]: 2 | Ratio [7]: 5 | Ratio [8]: 0 | Ratio [9]: 0 | Ratio [10]: 0 | Ratio [11]: 1 | Ratio [12]: 0 | Ratio [13]: 0 | Ratio [14]: 0 | Ratio [15]: 0 | Ratio [16]: 0 | Ratio [17]: 0 | Ratio [18]: 0 | Ratio [19]: 2 | Ratio [20]: 1

CCC1(c2ccccc2)C(=O)NC(=O)NC1=O [PHENOBARBITAL]
TPE [21]: 1 toxicity | TPE [22]: 0.5

O=C1CC2(CCCC2)C(=O)N1OCc1ccccc1
Elevation of threshold [23]: 14% | Elevation of threshold [24]: 26% | Elevation of threshold [25]: 28% | TID20 [26]: 71 mg/kg | TPE [27]: 0.25 | TPE [28]: 4 toxicity | No. of mice protected/tested [29]: 1 | No. of mice protected/tested [30]: 2 | No. of mice protected/tested [31]: 2 | ED50 [32]: 111 mg/kg | ED50 [33]: 494 mg/kg | PI [34]: >4.5
